PRMT1 inh: blocks human protein arginine methyltransferase 1. AID 652257. inhibition, % at 2.79 µM. Q99873. hit rate 1.3% among 370,000. recombinant PRMT1, activity-based probe fluorescence polarization;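 active = inhibition above about 21% made by adding two undisclosed values, limit read from the data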
PAD4 inh: PAD4 (human) enzyme inhibition | Q9UM07 | recombinant PAD4, RCA probe fluorescence polarization | inhibition, % at 6.36 µM | hit rate 0.41% among 330,000;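 active = percent inhibition above a cutoff equal to the mean of all tested compounds plus 3 SD, cut at about 15% in these data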;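 also: 0% = PAD4 with RCA probe and DMSO and 100% = probe without PAD4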
eLon inh: E. coli protease La inhibition; purified E. coli Lon protease, fluorescence polarization; inhibition, % at 7.94 µM; P0A9M0; hit rate 0.42% among 360,000; in the data active = inhibition above about 13%, passing the limit was not always enough;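 also: 0% = enzyme with probe and DMSO and 100% = no enzyme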
TDP2 absorb: TDP2 (human) inhibition, absorbance primary screen; recombinant TDP2, T5PNP hydrolysis, p-nitrophenol absorbance 415 nm; O95551; hit rate 0.34% among 370,000; AID 720702; inhibition, % at 12.8 µM;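 active = inhibition above the mean of all tested compounds plus 3 SD, set per campaign, cut at about 25% in these data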;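 also: 0% = DMSO with enzyme and 100% = buffer with substrate but no TDP2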
Target sequence (O95551 whole entry, looked up): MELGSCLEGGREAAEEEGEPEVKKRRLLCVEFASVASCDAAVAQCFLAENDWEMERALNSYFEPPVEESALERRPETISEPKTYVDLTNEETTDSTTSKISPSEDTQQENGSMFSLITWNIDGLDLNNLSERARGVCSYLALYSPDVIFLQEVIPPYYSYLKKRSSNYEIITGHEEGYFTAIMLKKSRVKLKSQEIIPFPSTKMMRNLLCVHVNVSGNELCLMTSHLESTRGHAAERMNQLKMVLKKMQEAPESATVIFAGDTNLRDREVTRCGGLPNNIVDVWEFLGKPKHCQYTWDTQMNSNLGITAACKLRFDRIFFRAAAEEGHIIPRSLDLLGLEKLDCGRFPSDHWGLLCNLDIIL
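Test system: human TDP2 enzyme; Input: 120 nM TDP2 per well; Buffer or medium: Mg2+-containing Tris-HCl buffer, pH 7.5; Reagent: 5 mM T5PNP; Dosing: 12.8 µM single point, 1% DMSO; Incubation: reaction 2 h, 37 °C; Detection: p-Nitrophenol epi absorbance; Read-out: % inhibition relative to enzyme-containing and enzyme-free wells; Replicates: single well per compound.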
GSTO1 counter: GSTO1 inhibition, counter-screen for RBBP9 inhibitors. hit rate 1.1% among 300,000. recombinant GSTO1, activity-based probe fluorescence polarization. P78417. inhibition, % at 5.96 µM;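 active = inhibition above the campaign mean inhibition plus 3 SD, cut at about 35% in these data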;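 also: 0% = GSTO1-1 with DMSO and 100% = wells lacking GSTO1-1 enzyme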
PRMT1 inh conf: confirmation of human PRMT1 inhibitors | hit rate 42% among 3,300 | recombinant His-PRMT1, activity-based probe fluorescence polarization | shares compounds with PRMT1 inh | inhibition, % at 2.79 µM;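 active = mean inhibition across replicates above the hit cutoff derived for the earlier primary screen, cut at about 22% in these data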
An asterisk follows results filed as active; x = no result shown. This is a sample that favours compounds with a hit; in the whole collection about 2.5% have one here.

SMILES | PRMT1 inh | PAD4 inh | eLon inh | TDP2 absorb | GSTO1 counter | PRMT1 inh conf
O=C(O)CNC(=O)CC1S/C(=N/N=C2\CSC(=O)N2)NC1=O (centres undefined) | 38* | 7 | -11 | -5 | 9 | 22*
O=C(Cc1nnc(NC(=O)c2ccccc2)s1)N/N=C/c1ccc(O)cc1 | -1 | 1 | 0 | 10 | 2 | x
COC(=O)C1=C(O)/C(=C\c2ccc(CNS(=O)(=O)c3ccc(Cl)cc3)o2)N=C1C | 56* | -2 | -7 | 1 | 9 | 15
O=C(CSC1=NNC(c2ccccn2)S1)Nc1ccccc1 (centres undefined) | 66* | 13 | 7 | 1 | 20 | 46*
S=C(N/N=C/c1ccco1)NC1CC2CCC1C2 (centres undefined) | 27* | -1 | -13 | 1 | -6 | 3
CCc1nc2ccc(C(=O)Nc3cc(-c4ccccc4)ccc3OC)cn2c1N(C)C(=O)c1cccc(OC)c1 | 2 | x | 3 | -5 | x | x
OC[C@@H]1CN(Cc2ccco2)C[C@H](n2cnc3c(Nc4ccccc4)ncnc32)O1 | 15 | x | 2 | -3 | x | x
O=C(NCc1ccncc1)[C@@H]1CCCN1C(=O)[C@H]1CCCN1C(=O)c1c(F)cccc1F | 1 | x | -3 | 14 | x | x
COC(=O)C(NC(C)=O)(Nc1ccccn1)C(F)(F)F (centres undefined) | -6 | 1 | 3 | -4 | 8 | x
O=C(CSc1nccn(-c2ccc3c(c2)OCCO3)c1=O)Nc1ccccc1 | 45* | -3 | 0 | 22 | 3 | 24*
COc1ccc(NC(=O)CSC2CC(=O)N(c3ccc4c(c3)OCCO4)C2=O)cc1 (centres undefined) | 36* | -1 | 6 | -6 | -1 | 23*
c1ccc(-c2cc3c(N4CCCCC4)ncnc3s2)cc1 | 0 | -3 | -6 | 1 | 5 | x
O=C(O)CCSCC(=O)c1ccc2c(c1)OCCO2 | 32* | -2 | -14 | -8 | 6 | 4
CCOc1ccc(N(CC(=O)Nc2c(C)n(C)n(-c3ccccc3)c2=O)S(=O)(=O)c2cccc3cccnc23)cc1 | 11 | x | x | -8 | x | x
O=C1/C(=C\c2cc([N+](=O)[O-])ccc2O)SC(=S)N1Cc1ccc(Cl)cc1 | 26* | -106 | -236 | -6 | -162 | 33*
O=C(COC(=O)C1CC1)NCCNC(=O)COC(=O)C1CC1 | 1 | 3 | -6 | 4 | -6 | x
CCOC(=O)C(C)N1C(=O)S/C(=C\c2ccc(-c3ccccc3C(=O)O)o2)C1=O (centres undefined) | 29* | -7 | -19 | -6 | 17 | 4
NC(=O)c1ccccc1NC(=O)CSC1=NCCS1 | 27* | 3 | -8 | -4 | 35 | 53*
Cc1nc2ccc(NC3=NCCCCC3)cc2s1 | 61* | -3 | -5 | 14 | 6 | 37*
Fc1ccc(Nc2nc(N3CCOCC3)nc(N3CCOCC3)n2)cc1 | 0 | -1 | -4 | 16 | 1 | x
O=C(c1ccc2c(c1)OCO2)N1CCC(Oc2cccnc2)CC1 | 5 | x | x | -3 | x | x
COCc1cn(-c2ccc3c(c2)[C@@]2(CC(=O)N(C)C2c2ccccc2)C(=O)N3CC(C)C)nn1 (some centres undefined) | -5 | x | x | -2 | x | x
COC(OC)c1nc(SCC(=O)Nc2cccc(Cl)c2)ncc1C(=O)O | 27* | 3 | -2 | 20 | -18 | 3
C[C@H](CO)N1C[C@H](C)[C@H](CN(C)S(=O)(=O)c2cccc(F)c2)OCc2ccccc2-c2c(n(C)c3ccccc23)C1=O | 34* | x | -7 | -4 | x | -1
S=c1nccc(-c2ccc(Cl)cc2)[nH]1 | 26* | 12 | 4 | -6 | -3 | 27*
O=[N+]([O-])c1ccc(O)c(N=Cc2sc3ccccc3c2O)c1 | 66* | -11 | -51 | -14 | -2 | 45*
O=S(=O)(c1cc2ccccc2s1)n1c(CN2CCOCC2)nc2ccccc21 | 3 | x | x | 0 | x | x
O=C(NCc1ccc(Cl)cc1)c1ccc(Cn2cc(C(F)(F)F)ccc2=O)cc1 | 72* | -2 | -2 | 0 | 3 | 64*
C=CCCCCCCCCC(=O)Nc1ncccn1 | 1 | -4 | 8 | 2 | -2 | x
O=C1NC(=O)/C(=C\c2ccc(Br)o2)S1 | 43* | 2 | -7 | 0 | 8 | 1
